Test results taken from ChEMBL document CHEMBL1142136, “Contribution of target gene mutations and efflux to decreased susceptibility of Salmonella enterica serovar typhimurium to fluoroquinolones and other antimicrobials” (2007).
Converted amounts (≈) assume the structure as drawn.

Experiments:
Type in all cases: functional, Salmonella enterica subsp. enterica serovar Typhimurium
Salmonella typhimurium [1] = experiment: Antimicrobial activity against Salmonella enterica serovar Typhimurium S21 tolC::Kan
Method in brief: (§1)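 MICs by automated broth microdilution panels, interpreted to CLSI broth microdilution standards. Ciprofloxacin additionally tested by agar dilution across 0.0075 to 128 μg/ml. Quality control strains: E. coli ATCC 25922 and 35218, Enterococcus faecalis ATCC 29212, S. aureus ATCC 29213, P. aeruginosa ATCC 27853. Test strains are kanamycin-marked deletion mutants of ground-beef isolate S21.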

Salmonella typhimurium [2] = experiment: Antimicrobial activity against Salmonella enterica serovar Typhimurium S21-4 gyrA+ with ParC S80I mutation
Method in brief: (§2)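 MICs measured by broth microdilution on the Sensititre automated system and interpreted by CLSI broth microdilution standards. Ciprofloxacin was also tested by agar dilution, widening the range to 0.0075–128 μg/ml. Quality control strains were E. coli ATCC 25922 and 35218, E. faecalis ATCC 29212, S. aureus ATCC 29213 and P. aeruginosa ATCC 27853.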

Salmonella typhimurium [3] = experiment: Antimicrobial activity against Salmonella enterica serovar Typhimurium S21-1 gyrA+; method in brief: as §2
Salmonella typhimurium [4] = experiment: Antimicrobial activity against Salmonella enterica serovar Typhimurium CHS38 gyrA+ with GyrA D87G mutation; method in brief: as §2
Salmonella typhimurium [5] = experiment: Antimicrobial activity against Salmonella enterica serovar Typhimurium CS3 acrAB::Kan with GyrA S83F, D87N, ParC S80I mutation; method in brief: as §2
Salmonella typhimurium [6] = experiment: Antimicrobial activity against Salmonella enterica serovar Typhimurium CS9 gyrA+ with GyrA S83F, D87N, ParC S80I mutation; method in brief: as §2
Salmonella typhimurium [7] = experiment: Antimicrobial activity against Salmonella enterica serovar Typhimurium CS9 with GyrA S83F, D87N, ParC S80I mutation; method in brief: as §2
Salmonella typhimurium [8] = experiment: Antimicrobial activity against Salmonella enterica serovar Typhimurium S21-2 gyrA+ with ParC S80I mutation; method in brief: as §2
Salmonella typhimurium [9] = experiment: Antimicrobial activity against Salmonella enterica serovar Typhimurium S21-4 with GyrA S83F, ParC S80I mutation; method in brief: as §2
Salmonella typhimurium [10] = experiment: Antimicrobial activity against Salmonella enterica serovar Typhimurium S21 gyrA+; method in brief: as §2
Salmonella typhimurium [11] = experiment: Antimicrobial activity against Salmonella enterica serovar Typhimurium CHS38 with GyrA D87G mutation; method in brief: as §2
Salmonella typhimurium [12] = experiment: Antimicrobial activity against Salmonella enterica serovar Typhimurium CHS14 with GyrA D87G mutation; method in brief: as §2
Salmonella typhimurium [13] = experiment: Antimicrobial activity against Salmonella enterica serovar Typhimurium CHS18 acrAB::Kan with GyrA S38F mutation; method in brief: as §2
Salmonella typhimurium [14] = experiment: Antimicrobial activity against Salmonella enterica serovar Typhimurium S21-4 acrAB::Kan with GyrA S83F, ParC S80I mutation; method in brief: as §2
Salmonella typhimurium [15] = experiment: Antimicrobial activity against Salmonella enterica serovar Typhimurium S21; method in brief: as §2
Salmonella typhimurium [16] = experiment: Antimicrobial activity against Salmonella enterica serovar Typhimurium CS1 with GyrA S83F, D87N, ParC S80I mutation; method in brief: as §2
Salmonella typhimurium [17] = experiment: Antimicrobial activity against Salmonella enterica serovar Typhimurium CHS14 acrAB::Kan with GyrA D87G mutation; method in brief: as §2
Salmonella typhimurium [18] = experiment: Antimicrobial activity against Salmonella enterica serovar Typhimurium CS3 with GyrA S83F, D87N, ParC S80I mutation; method in brief: as §2
Salmonella typhimurium [19] = experiment: Antimicrobial activity against Salmonella enterica serovar Typhimurium S21-3 gyrA+ with ParC S80I mutation; method in brief: as §2
Salmonella typhimurium [20] = experiment: Antimicrobial activity against Salmonella enterica serovar Typhimurium CS3 gyrA+ with GyrA S83F, D87N, ParC S80I mutation; method in brief: as §2
Salmonella typhimurium [21] = experiment: Antimicrobial activity against Salmonella enterica serovar Typhimurium S21-3 acrAB::Kan with GyrA S83F, ParC S80I mutation; method in brief: as §2
Salmonella typhimurium [22] = experiment: Antimicrobial activity against Salmonella enterica serovar Typhimurium CHS14 gyrA+ with GyrA D87G mutation; method in brief: as §2
Salmonella typhimurium [23] = experiment: Antimicrobial activity against Salmonella enterica serovar Typhimurium GyrA S21-1 acrAB::Kan with GyrA S83F mutation; method in brief: as §2
Salmonella typhimurium [24] = experiment: Antimicrobial activity against Salmonella enterica serovar Typhimurium CHS14 tolC::Kan with GyrA D87G mutant; method in brief: as §2
Salmonella typhimurium [25] = experiment: Antimicrobial activity against Salmonella enterica serovar Typhimurium CHS18 tolC::Kan with GyrA S38F mutation; method in brief: as §2
Salmonella typhimurium [26] = experiment: Antimicrobial activity against Salmonella enterica serovar Typhimurium S21-2 acrAB::Kan with GyrA S83F, ParC S80I mutation; method in brief: as §2
Salmonella typhimurium [27] = experiment: Antimicrobial activity against Salmonella enterica serovar Typhimurium S21-3 with GyrA S83F, ParC S80I mutation; method in brief: as §2
Salmonella typhimurium [28] = experiment: Antimicrobial activity against Salmonella enterica serovar Typhimurium S21-2 tolC::Kan with GyrA S83F, ParC S80I mutation; method in brief: as §2
Salmonella typhimurium [29] = experiment: Antimicrobial activity against Salmonella enterica serovar Typhimurium CS1 tolC::Kan with GyrA S83F, D87N, ParC S80I mutation; method in brief: as §2
Salmonella typhimurium [30] = experiment: Antimicrobial activity against Salmonella enterica serovar Typhimurium CS1 gyrA+ with GyrA S83F, D87N, ParC S80I mutation; method in brief: as §2
Salmonella typhimurium [31] = experiment: Antimicrobial activity against Salmonella enterica serovar Typhimurium CHS18 with GyrA S38F mutation; method in brief: as §2
Salmonella typhimurium [32] = experiment: Antimicrobial activity against Salmonella enterica serovar Typhimurium S21-3 tolC::Kan with GyrA S83F, ParC S80I mutation; method in brief: as §2
Salmonella typhimurium [33] = experiment: Antimicrobial activity against Salmonella enterica serovar Typhimurium CS3 tolC::Kan with GyrA S83F, D87N, parC S80I mutation; method in brief: as §2
Salmonella typhimurium [34] = experiment: Antimicrobial activity against Salmonella enterica serovar Typhimurium CHS38 tolC::Kan with GyrA D87G mutation; method in brief: as §2
Salmonella typhimurium [35] = experiment: Antimicrobial activity against Salmonella enterica serovar Typhimurium CS9 acrAB::Kan with GyrA S83F, D87N, ParC S80I mutation; method in brief: as §2
Salmonella typhimurium [36] = experiment: Antimicrobial activity against Salmonella enterica serovar Typhimurium S21-1 tolC::Kan with GyrA S83F mutation; method in brief: as §2
Salmonella typhimurium [37] = experiment: Antimicrobial activity against Salmonella enterica serovar Typhimurium S21-1 GyrA S83F mutant; method in brief: as §2
Salmonella typhimurium [38] = experiment: Antimicrobial activity against Salmonella enterica serovar Typhimurium S21-4 tolC::Kan with GyrA S83F, ParC S80I mutation; method in brief: as §2
Salmonella typhimurium [39] = experiment: Antimicrobial activity against Salmonella enterica serovar Typhimurium S21-2 with GyrA S83F, ParC S80I mutation; method in brief: as §2
Salmonella typhimurium [40] = experiment: Antimicrobial activity against Salmonella enterica serovar Typhimurium CHS18 gyrA+ with GyrA S38F mutation; method in brief: as §2
Salmonella typhimurium [41] = experiment: Antimicrobial activity against Salmonella enterica serovar Typhimurium CS9 tolC::Kan with GyrA S83F, D87N, ParC S80I mutation; method in brief: as §2
Salmonella typhimurium [42] = experiment: Antimicrobial activity against Salmonella enterica serovar Typhimurium S21 acrAB::Kan; method in brief: as §1
Salmonella typhimurium [43] = experiment: Antimicrobial activity against Salmonella enterica serovar Typhimurium CHS38 acrAB::Kan with GyrA D87G mutation; method in brief: as §2
Salmonella typhimurium [44] = experiment: Antimicrobial activity against Salmonella enterica serovar Typhimurium CS1 acrAB::Kan with GyrA S83F, D87N, ParC S80I mutation; method in brief: as §2

## O=C(O)c1cn(-c2ccc(F)cc2)c2cc(N3CCNCC3)c(F)cc2c1=O [SARAFLOXACIN]
Salmonella typhimurium [1]
  MIC: < 0.015 µg/mL
Salmonella typhimurium [2]
  MIC: 2 µg/mL (≈ 5.19 µM)
Salmonella typhimurium [3]
  MIC: 0.03 µg/mL (≈ 0.0778 µM)
Salmonella typhimurium [4]
  MIC: < 0.015 µg/mL
Salmonella typhimurium [5]
  MIC: 4 µg/mL (≈ 10.4 µM)
Salmonella typhimurium [6]
  MIC: 0.03 µg/mL (≈ 0.0778 µM)
Salmonella typhimurium [7]
  MIC: > 16 µg/mL
Salmonella typhimurium [8]
  MIC: 0.25 µg/mL (≈ 0.649 µM)
Salmonella typhimurium [9]
  MIC: > 16 µg/mL
Salmonella typhimurium [10]
  MIC: 0.03 µg/mL (≈ 0.0778 µM)
Salmonella typhimurium [11]
  MIC: 0.12 µg/mL (≈ 0.311 µM)
Salmonella typhimurium [12]
  MIC: 0.25 µg/mL (≈ 0.649 µM)
Salmonella typhimurium [13]
  MIC: 0.03 µg/mL (≈ 0.0778 µM)
Salmonella typhimurium [14]
  MIC: 0.5 µg/mL (≈ 1.3 µM)
Salmonella typhimurium [15]
  MIC: 0.03 µg/mL (≈ 0.0778 µM)
Salmonella typhimurium [16]
  MIC: 16 µg/mL (≈ 41.5 µM)
Salmonella typhimurium [17]
  MIC: < 0.015 µg/mL
Salmonella typhimurium [18]
  MIC: 16 µg/mL (≈ 41.5 µM)
Salmonella typhimurium [19]
  MIC: 1 µg/mL (≈ 2.59 µM)
Salmonella typhimurium [20]
  MIC: 0.06 µg/mL (≈ 0.156 µM)
Salmonella typhimurium [21]
  MIC: 0.5 µg/mL (≈ 1.3 µM)
Salmonella typhimurium [22]
  MIC: 0.03 µg/mL (≈ 0.0778 µM)
Salmonella typhimurium [23]
  MIC: 0.12 µg/mL (≈ 0.311 µM)
Salmonella typhimurium [24]
  MIC: < 0.015 µg/mL
Salmonella typhimurium [25]
  MIC: 0.03 µg/mL (≈ 0.0778 µM)
Salmonella typhimurium [26]
  MIC: 0.5 µg/mL (≈ 1.3 µM)
Salmonella typhimurium [27]
  MIC: > 16 µg/mL
Salmonella typhimurium [28]
  MIC: 0.5 µg/mL (≈ 1.3 µM)
Salmonella typhimurium [29]
  MIC: 4 µg/mL (≈ 10.4 µM)
Salmonella typhimurium [30]
  MIC: 0.06 µg/mL (≈ 0.156 µM)
Salmonella typhimurium [31]
  MIC: 0.25 µg/mL (≈ 0.649 µM)
Salmonella typhimurium [32]
  MIC: 0.5 µg/mL (≈ 1.3 µM)
Salmonella typhimurium [33]
  MIC: 4 µg/mL (≈ 10.4 µM)
Salmonella typhimurium [34]
  MIC: < 0.015 µg/mL
Salmonella typhimurium [35]
  MIC: 4 µg/mL (≈ 10.4 µM)
Salmonella typhimurium [36]
  MIC: 0.12 µg/mL (≈ 0.311 µM)
Salmonella typhimurium [37]
  MIC: 1 µg/mL (≈ 2.59 µM)
Salmonella typhimurium [38]
  MIC: 0.5 µg/mL (≈ 1.3 µM)
Salmonella typhimurium [39]
  MIC: 8 µg/mL (≈ 20.8 µM)
Salmonella typhimurium [40]
  MIC: 0.06 µg/mL (≈ 0.156 µM)
Salmonella typhimurium [41]
  MIC: 4 µg/mL (≈ 10.4 µM)
Salmonella typhimurium [42]
  MIC: < 0.015 µg/mL
Salmonella typhimurium [43]
  MIC: 0.03 µg/mL (≈ 0.0778 µM)
Salmonella typhimurium [44]
  MIC: 4 µg/mL (≈ 10.4 µM)
